From ChEMBL document CHEMBL3808280, “GroEL/ES inhibitors as potential antibiotics” (Bioorg Med Chem Lett, 2016)
Values after ≈ are worked out from the molar mass of the structure shown. Active and inactive are the calls of the source. The rule behind the calls is not given here.

Legend:
Acinetobacter baumannii = test: Antibacterial activity against multidrug resistant Acinetobacter baumannii 2208 (ATCC 19606) assessed as reduction in bacterial growth incubated for 6 to 8 hrs; assay type: functional
How it was run: (§1)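 Broth proliferation assay. S. aureus and MRSA grown in ATCC Medium 18, other pathogens in Brain Heart Infusion. Stagnant incubation at 37°C under breathable seal. OD600 read at mid-log (6-8 h) and corrected with bacteria-free baseline plates. EC50 by variable-slope nonlinear fit, at least triplicate.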

HSP60/HSP10 [1] = molecular target: T1, HSP60/HSP10 (Homo sapiens, UniProt P10809); test: Inhibition of human HSP60/HSP10 expressed in Escherichia coli Rosetta2(DE3) cells assessed as reduction in denatured pig heart MDH ATPase activity by malachite green dye based assay
Pseudomonas aeruginosa = test: Antibacterial activity against multidrug resistant Pseudomonas aeruginosa NCTC 10332 (ATCC 10145) assessed as reduction in bacterial growth incubated for 6 to 8 hrs; assay type: functional, organism-based; how it was run: as §1
Escherichia coli [2] = test: Antibacterial activity against Escherichia coli DH5alpha assessed as reduction in bacterial growth incubated for 6 to 8 hrs; assay type: functional, organism-based; details: DH5[alpha]
E. coli GroEL/ES [3] = molecular target: T2, E. coli GroEL/ES (Escherichia coli, UniProt P0A6F5); test: Inhibition of Escherichia coli GroEL/GroES using Escherichia coli GroEL expressed in Escherichia coli DH5alpha cells and Escherichia coli GroES expressed in Escherichia coli BL21(DE3) cells assessed as reduction in native refolded rhodanese-mediated thiocyanate production by micro plate reader analysis
E. coli GroEL/ES [4] = molecular target: T2, E. coli GroEL/ES; test: Inhibition of Escherichia coli GroEL/GroES using Escherichia coli GroEL expressed in Escherichia coli DH5alpha cells and Escherichia coli GroES expressed in Escherichia coli BL21(DE3) cells assessed as reduction in pig heart native refolded MDH-mediated NADH production by micro plate reader analysis
How it was run: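 Native MDH counter-screen. GroEL/ES-dMDH refolding run 60 min at 37°C, then EDTA-quenched without compound. IC50 averaged from at least triplicate.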

Staphylococcus aureus [5] = test: Antibacterial activity against methicillin susceptible Staphylococcus aureus subsp. aureus Seattle 1945 (ATCC 25923) assessed as reduction in bacterial growth incubated for 6 to 8 hrs
[6] = test system: Klebsiella pneumoniae subsp. pneumoniae; test: Antibacterial activity against multidrug resistant Klebsiella pneumoniae subsp. pneumoniae NCTC 9633 (ATCC 13883) assessed as reduction in bacterial growth incubated for 6 to 8 hrs; assay type: functional, organism-based; how it was run: as §1
Enterococcus faecium = test: Antibacterial activity against multidrug resistant Enterococcus faecium NCTC 7171 (ATCC 19434) assessed as reduction in bacterial growth incubated for 6 to 8 hrs; assay type: functional, organism-based; how it was run: as §1
Staphylococcus aureus [7] = test: Antibacterial activity against Staphylococcus aureus subsp. aureus Seattle 1945 (ATCC 25923) assessed as inhibition of visual growth after 24 hrs; assay type: functional
How it was run: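 MIC assay in Tryptic Soy broth (ATCC Medium 18). An overnight culture was diluted 5-fold, grown 1 h at 37°C, then diluted to OD600 0.01 (~10⁷ CFU/ml). Compounds were added in DMSO at fixed final concentrations (e.g. vancomycin 1.2-2.2 µM).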

HSP60/HSP10 [8] = molecular target: T1, HSP60/HSP10; test: Inhibition of human HSP60/HSP10 expressed in Escherichia coli Rosetta2(DE3) cells assessed as inhibition of denatured pig heart MDH refolding by measuring reduction in NADH production incubated for 60 mins by micro plate reader analysis
How it was run: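 Pig heart MDH was denatured in guanidine-HCl (dMDH) and complexed with HSP60, then HSP10, in Tris pH 7.4/KCl/MgCl2/DTT buffer. EDTA quench (100 mM final); refolded MDH activity was followed with mesoxalate/NADH at 340 nm.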

Escherichia coli [9] = test: Antibacterial activity against Escherichia coli SM101 assessed as reduction in bacterial growth incubated for 12 hrs by UV-Vis spectrophotometric analysis; assay type: functional, organism-based; details: SM101, 12 h
Escherichia coli [10] = test: Antibacterial activity against acrB-deficient Escherichia coli MC4100 assessed as reduction in bacterial growth incubated for 6 to 8 hrs; assay type: functional, organism-based
Bacillus subtilis = test: Antibacterial activity against Bacillus subtilis 168 assessed as reduction in bacterial growth incubated for 6 to 8 hrs; assay type: functional, organism-based; details: subsp. subtilis str. 168
E. coli GroEL/ES [11] = molecular target: T2, E. coli GroEL/ES; test: (§2) Inhibition of Escherichia coli GroEL/GroES using Escherichia coli GroEL expressed in Escherichia coli DH5alpha cells and Escherichia coli GroES expressed in Escherichia coli BL21(DE3) cells assessed as inhibition of denatured rhodanese refolding by measuring reduction in thiocyanate production incubated for 60 mins by micro plate reader analysis
How it was run: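 Urea-denatured rhodanese bound to GroEL/GroES in folding buffer containing thiosulfate. After 60 min at 37°C, thiocyanate reaction (KCN, thiosulfate, phosphate) run, then formaldehyde quench and ferric nitrate added. Fe(SCN)3 read at 460 nm after 15 min RT, with protein-free baseline plates.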

Enterobacter cloacae = test: Antibacterial activity against multidrug resistant Enterobacter cloacae subsp. cloacae CDC 442-68 (ATCC 13047) assessed as reduction in bacterial growth incubated for 6 to 8 hrs; assay type: functional, organism-based; how it was run: as §1
E. coli GroEL/ES [12] = molecular target: T2, E. coli GroEL/ES; test: as §2, with “pig heart MDH” for “rhodanese”, “NADH” for “thiocyanate”
How it was run: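 Denatured MDH (guanidine-HCl/DTT, 30 min RT) bound to GroEL with GroES in Tris pH 7.4, KCl, MgCl2, DTT buffer. 60 min at 37°C, EDTA quench to 100 mM. Refolded MDH activity read with mesoxalate/NADH at 340 nm. Log-averaged IC50 from replicates.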

[13] = Therapeutic index, ratio of EC50 for HEK293 cells to EC50 for Staphylococcus aureus subsp. aureus Seattle 1945 (ATCC 25923); assay type: cell-based; details: human, read-out: Ratio EC50
Staphylococcus aureus [14] = test: Bactericidal activity against Staphylococcus aureus subsp. aureus Seattle 1945 (ATCC 25923) at 4 times MIC up to 24 hrs by agar dilution method; assay type: functional, organism-based
How it was run: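 Time-kill in ATCC Medium 18. […] Viable counts were taken at 0, 1, 2, 4, 6 and 24 h by dilution and plating on Medium 18 agar. Values are averages of triplicates.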

[15] = Therapeutic index, ratio of EC50 for human THLE3 cells to EC50 for Staphylococcus aureus subsp. aureus Seattle 1945 (ATCC 25923); assay type: cell-based; details: read-out: Ratio EC50
[16] = Cytotoxicity against human THLE3 cells assessed as reduction in cell viability after 48 hrs by alamar blue assay; assay type: cell-based; details: THLE3, 48 h
Staphylococcus aureus [17] = test: Antibacterial activity against methicillin resistant Staphylococcus aureus subsp. aureus HPV107 (ATCC BAA-44) assessed as reduction in bacterial growth incubated for 6 to 8 hrs; assay type: functional, organism-based; how it was run: as §1
HEK293 = test: Cytotoxicity against HEK293 cells assessed as reduction in cell viability after 48 hrs by alamar blue assay; assay type: cell-based; details: Homo sapiens, HEK293, 48 h
E. coli GroEL/ES [18] = molecular target: T2, E. coli GroEL/ES; test: Inhibition of Escherichia coli GroEL/GroES using Escherichia coli GroEL expressed in Escherichia coli DH5alpha cells and Escherichia coli GroES expressed in Escherichia coli BL21(DE3) cells assessed as reduction in denatured pig heart MDH ATPase activity by malachite green dye based assay

T2 sequence (P0A6F5 whole entry, looked up): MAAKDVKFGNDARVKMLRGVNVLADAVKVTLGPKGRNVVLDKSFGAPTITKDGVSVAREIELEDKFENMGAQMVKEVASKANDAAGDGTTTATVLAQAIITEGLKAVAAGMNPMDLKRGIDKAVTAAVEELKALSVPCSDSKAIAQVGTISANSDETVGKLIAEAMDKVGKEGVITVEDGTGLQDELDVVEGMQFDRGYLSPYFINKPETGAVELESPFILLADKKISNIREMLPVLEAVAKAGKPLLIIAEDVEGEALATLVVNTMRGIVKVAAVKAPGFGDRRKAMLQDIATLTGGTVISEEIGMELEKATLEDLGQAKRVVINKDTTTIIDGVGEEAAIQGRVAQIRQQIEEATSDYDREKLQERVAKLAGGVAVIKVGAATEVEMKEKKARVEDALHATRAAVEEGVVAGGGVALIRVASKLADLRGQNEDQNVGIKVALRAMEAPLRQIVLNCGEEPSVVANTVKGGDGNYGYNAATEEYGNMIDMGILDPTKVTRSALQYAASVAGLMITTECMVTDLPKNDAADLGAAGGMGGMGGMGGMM
T1 sequence (P10809 whole entry): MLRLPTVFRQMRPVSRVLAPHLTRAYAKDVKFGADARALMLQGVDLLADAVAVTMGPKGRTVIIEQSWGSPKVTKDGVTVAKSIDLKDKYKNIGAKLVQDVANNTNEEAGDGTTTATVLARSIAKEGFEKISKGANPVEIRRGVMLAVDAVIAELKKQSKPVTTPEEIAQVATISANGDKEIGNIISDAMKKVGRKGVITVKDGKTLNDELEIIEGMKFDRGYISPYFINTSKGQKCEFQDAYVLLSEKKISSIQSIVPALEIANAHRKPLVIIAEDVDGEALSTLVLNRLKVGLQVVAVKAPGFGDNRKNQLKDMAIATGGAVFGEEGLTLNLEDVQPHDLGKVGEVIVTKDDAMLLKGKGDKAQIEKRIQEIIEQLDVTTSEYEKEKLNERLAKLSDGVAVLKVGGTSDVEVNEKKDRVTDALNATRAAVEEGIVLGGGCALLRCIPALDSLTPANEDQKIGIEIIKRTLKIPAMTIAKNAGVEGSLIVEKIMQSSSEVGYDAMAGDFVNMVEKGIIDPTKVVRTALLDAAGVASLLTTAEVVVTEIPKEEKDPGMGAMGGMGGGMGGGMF
T1 sequence (P61604 whole entry, further chain): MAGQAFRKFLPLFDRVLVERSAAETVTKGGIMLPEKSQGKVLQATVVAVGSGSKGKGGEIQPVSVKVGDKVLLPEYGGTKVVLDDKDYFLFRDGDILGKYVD

| Structure (SMILES) | EC50 (Acinetobacter baumannii) [µM] | IC50 (HSP60/HSP10 [1]) [µM] | EC50 (Pseudomonas aeruginosa) [µM] | EC50 (Escherichia coli [2]) [µM] | IC50 (E. coli GroEL/ES [3]) [µM] | IC50 (E. coli GroEL/ES [4]) [µM] | EC50 (Staphylococcus aureus [5]) [nM] | EC50 [6] [µM] | EC50 (Enterococcus faecium) [nM] | MIC (Staphylococcus aureus [7]) [µM] | IC50 (HSP60/HSP10 [8]) [µM] | EC50 (Escherichia coli [9]) [nM] | EC50 (Escherichia coli [10]) [µM] | EC50 (Bacillus subtilis) [nM] | IC50 (E. coli GroEL/ES [11]) [µM] | EC50 (Enterobacter cloacae) [µM] | IC50 (E. coli GroEL/ES [12]) [µM] | selectivity ratio [13] | Activity (Staphylococcus aureus [14]) | EC50 (Staphylococcus aureus [17]) [nM] | further results |
| --- | --- | --- | --- | --- | --- | --- | --- | --- | --- | --- | --- | --- | --- | --- | --- | --- | --- | --- | --- | --- | --- |
| Cn1c(=O)c(C(=O)Nc2ccncc2)c(O)c2ccccc21 | > 100 | > 250 | > 100 | > 100 | > 100 | > 62.5 | 1800 | > 100 | > 100000 | 8 (≈ 2.36 µg/mL) | > 100 | 3300 | 21 | 470 | 6.8 | > 100 | 5.7 | > 55 | Active | 1300 | selectivity ratio [15]: > 55; EC50 [16]: > 100 µM; EC50 (HEK293): > 100 µM |
| CN[C@@H](CC(C)C)C(=O)N[C@H]1C(=O)N[C@@H](CC(N)=O)C(=O)N[C@H]2C(=O)N[C@H]3C(=O)N[C@H](C(=O)N[C@@H](C(=O)O)c4cc(O)cc(O)c4-c4cc3ccc4O)[C@H](O)c3ccc(c(Cl)c3)Oc3cc2cc(c3O[C@H]2O[C@@H](CO)[C@H](O)[C@@H](O)[C@@H]2O[C@@H]2C[C@@](C)(N)[C@@H](O)[C@@H](C)O2)Oc2ccc(cc2Cl)[C@H]1O | 17 | – | 74 | – | – | – | 200 | > 100 | 300 | 1.6 (≈ 2.32 µg/mL) | – | – | – | – | – | > 100 | – | – | Active | 170 | – |
| O=C(Nc1ccc(Sc2nc3ccccc3s2)c(Cl)c1)c1cc(Br)cc(Br)c1O | 30 | 3.6 | > 100 | > 100 | > 100 | 7.1 | 200 | > 100 | 150 | 0.6 (≈ 0.342 µg/mL) | 5.5 | 330 | 2.3 | 100 | 1.4 | > 100 | 1.4 | 390 | Active | 130 | selectivity ratio [15]: 60; EC50 [16]: 12 µM; EC50 (HEK293): 78 µM; IC50 (E. coli GroEL/ES [18]): > 250 µM |
